From ChEMBL document CHEMBL1126902, “Synthesis, chemical reactivity, and antitumor evaluation of congeners of carmethizole hydrochloride, an experimental "acylated vinylogous carbinolamine" tumor inhibitor” (J Med Chem, 1993)

Legend:
P388 [1] = experiment: Percent increase in life span of dying mice tested in vivo at 82 mg/kg against ip implanted P388 Leukemia in mice; type: functional; settings: Mus musculus, route intraperitoneal
In short: (§1)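 Portage-CD2F1 female mice were inoculated ip with ascitic fluid containing ca. 5.2×10^6 P388 leukemia cells. Drug was given ip daily on days 1-5, starting 24 h after inoculation, and dosed by average body weight. %ILS was calculated from the median day of death of dying mice versus controls.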

P388 [2] = experiment: Change in tumor cell population in ip implanted P388 Leukemia in mice after administration of compound at 20.5 mg/kg; type: functional, Mus musculus; settings: route intraperitoneal
In short: (§2)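 Female Portage-CD2F1 mice were inoculated ip with ascitic fluid holding ca. 5.2×10^6 P388 cells. Dosing was ip on days 1-5, starting 24 h after inoculation, by average body weight, as a solution or suspension in saline plus Tween 80. KE is the net log change in viable tumor cell population from start to end of the treatment period.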

P388 [3] = experiment: Change in tumor cell population in ip implanted P388 Leukemia in mice after administration of compound at 41 mg/kg; type: functional, Mus musculus; settings: route intraperitoneal; in short: as §2
[4] = Percent increase in life span of dying mice tested in vivo at 41 mg/kg against ip implanted LOX amelanotic melanoma in mice (60-day survivors); type: functional; settings: Mus musculus, 1440 h, route intraperitoneal
In short: (§3)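 Female CD2F1 mice implanted ip with ascitic fluid carrying ca. 1.7×10^6 LOX amelanotic melanoma cells. Drug given ip on days 1, 5 and 9, starting 24 h after implant, dosed by exact body weight; solutions or suspensions made fresh daily. %ILS is from the median day of death of dying mice versus controls, excluding 60-day survivors.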

[5] = Change in tumor cell population in ip implanted LOX amelanotic melanoma in mice after administration of compound at 82 mg/kg; type: functional, Mus musculus; settings: route intraperitoneal
In short: (§4)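 Female CD2F1 mice were implanted ip with ascitic fluid holding ca. 1.7×10^6 LOX cells. Dosing was ip on days 1, 5 and 9, starting 24 h after implantation, by exact body weight, as a solution or suspension in saline plus Tween 80, freshly prepared daily. KE is the net log change in viable tumor cells from start to end of treatment. Bracketed KE assumes Poisson survival, with 60-day survivors tumor-free.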

[6] = Percent increase in life span of dying mice tested in vivo at 164 mg/kg against ip implanted LOX amelanotic melanoma in mice (60-day survivors); type: functional; settings: Mus musculus, 1440 h, route intraperitoneal; in short: as §3
P388 [7] = experiment: Change in tumor cell population in ip implanted P388 Leukemia in mice after administration of compound at 164 mg/kg; type: functional, Mus musculus; settings: route intraperitoneal; in short: as §2
[8] = Percent increase in life span of dying mice tested in vivo at 82 mg/kg against ip implanted LOX amelanotic melanoma in mice (60-day survivors); type: functional; settings: Mus musculus, 1440 h, route intraperitoneal
In short: (§5)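 Nude CD2F1 female mice were implanted ip with ascitic fluid containing ca. 1.7×10^6 LOX amelanotic melanoma cells. Drug was given ip on days 1, 5 and 9, starting 24 h after implantation, and dosed by exact body weight. Solutions or suspensions were made fresh daily in saline plus Tween 80. %ILS was calculated from the median day of death of dying mice versus controls, excluding 60-day survivors.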

P388 [9] = experiment: Percent increase in life span of dying mice tested in vivo at 41 mg/kg against ip implanted P388 Leukemia in mice; type: functional; settings: Mus musculus, route intraperitoneal
In short: (§6)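 Portage-CD2F1 female mice inoculated ip with ascitic fluid carrying ca. 5.2×10^6 P388 leukemia cells. Drug given ip daily on days 1-5, starting 24 h after inoculation, dosed by average body weight. %ILS is from the median day of death of dying mice versus controls.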

P388 [10] = experiment: Change in tumor cell population in ip implanted P388 Leukemia in mice after administration of compound at 82 mg/kg; type: functional, Mus musculus; settings: route intraperitoneal
In short: (§7)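 P388 leukemia: ascitic fluid with ca. 5.2×10^6 cells inoculated ip into Portage-CD₂F₁ female mice. Drug given ip on days 1-5, starting 24 h after inoculation, dosed by average body weight. Vehicle was saline plus Tween 80, as a solution or suspension. KE = net log change in viable tumor cells from start to end of treatment.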

[11] = Percent increase in life span of dying mice tested in vivo at 328 mg/kg against ip implanted LOX amelanotic melanoma in mice (60-day survivors); type: functional; settings: Mus musculus, 1440 h, route intraperitoneal; in short: as §3
P388 [12] = experiment: Percent increase in life span of dying mice tested in vivo at 20.5 mg/kg against ip implanted P388 Leukemia in mice; type: functional; settings: Mus musculus, route intraperitoneal; in short: as §6
P388 [13] = experiment: Percent increase in life span of dying mice tested in vivo at 164 mg/kg against ip implanted P388 Leukemia in mice; type: functional; settings: Mus musculus, route intraperitoneal; in short: as §6
Mus musculus = experiment: Change in tumor cell population in ip implanted LOX amelanotic melanoma in mice after administration of compound at 328 mg/kg; toxic; type: functional, organism-based; set-up: dose 328 mg/kg; in short: as §4
[14] = Change in tumor cell population in ip implanted LOX amelanotic melanoma in mice after administration of compound at 164 mg/kg; type: functional, Mus musculus; settings: route intraperitoneal; in short: as §4
[15] = Change in tumor cell population in ip implanted LOX amelanotic melanoma in mice after administration of compound at 41 mg/kg; type: functional, Mus musculus; settings: route intraperitoneal; in short: as §4
HT-29 = experiment: Concentration required to inhibit tumor growth in HT29, human colon adenocarcinoma cell line; type: functional, cell-based; settings: Homo sapiens, HT-29
In short: (§8)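 Cells grown in RPMI 1640 with 5% fetal calf serum, 5% NuSerum IV and 20 mM HEPES, seeded and allowed to adhere overnight. Compound dissolved in RPMI-1640 plus HEPES and tested over a 5 log range (10 concentrations) for 72 h. Read-out by sulforhodamine B assay. Median-effect dose derived by nonlinear regression of the concentration-effect curve.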

[16] = Concentration required to inhibit tumor growth in PSN-1, human pancreatic carcinoma cell line; type: functional
In short: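 PSN-1 pancreatic carcinoma cells exposed to compound dissolved in RPMI-1640 plus HEPES at its maximum soluble concentration for 72 h. Read-out by sulforhodamine B colorimetric assay.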

[17] = Concentration required to inhibit tumor growth in […], human breast adenocarcinoma cell line; type: functional; in short: as §8
A549 = experiment: Concentration required to inhibit tumor growth in A549, human lung carcinoma (NSCLC) cell line; type: functional, cell-based; in short: as §8
L1210 (Mus musculus) = experiment: Concentration required to inhibit tumor growth in L1210, murine lymphocytic leukemia cell line
[18] = Change in tumor cell population in ip implanted LOX amelanotic melanoma in mice after administration of compound at 47 mg/kg; type: functional, Mus musculus; settings: route intraperitoneal; in short: as §4
[19] = Percent increase in life span of dying mice tested in vivo at 188 mg/kg against ip implanted LOX amelanotic melanoma in mice (60-day survivors); type: functional; settings: Mus musculus, 1440 h, route intraperitoneal; in short: as §3
P388 [20] = experiment: Percent increase in life span of dying mice tested in vivo at 94 mg/kg against ip implanted P388 Leukemia in mice; type: functional; settings: Mus musculus, route intraperitoneal; in short: as §1
[21] = Change in tumor cell population in ip implanted LOX amelanotic melanoma in mice after administration of compound at 188 mg/kg; type: functional, Mus musculus; settings: route intraperitoneal; in short: as §4
P388 [22] = experiment: Percent increase in life span of dying mice tested in vivo at 47 mg/kg against ip implanted P388 Leukemia in mice; type: functional; settings: Mus musculus, route intraperitoneal; in short: as §6
P388 [23] = experiment: Change in tumor cell population in ip implanted P388 Leukemia in mice after administration of compound at 11.8 mg/kg; type: functional, Mus musculus; settings: route intraperitoneal; in short: as §2
[24] = Change in tumor cell population in ip implanted LOX amelanotic melanoma in mice after administration of compound at 23.5 mg/kg; type: functional, Mus musculus; settings: route intraperitoneal; in short: as §4
P388 [25] = experiment: Percent increase in life span of dying mice tested in vivo at 11.8 mg/kg against ip implanted P388 Leukemia in mice; type: functional; settings: Mus musculus, route intraperitoneal; in short: as §6
P388 [26] = experiment: Percent increase in life span of dying mice tested in vivo at 23.5 mg/kg against ip implanted P388 Leukemia in mice; type: functional; settings: Mus musculus, route intraperitoneal; in short: as §6
[27] = Percent increase in life span of dying mice tested in vivo at 23.5 mg/kg against ip implanted LOX amelanotic melanoma in mice (60-day survivors); type: functional; settings: Mus musculus, 1440 h, route intraperitoneal; in short: as §3
P388 [28] = experiment: Change in tumor cell population in ip implanted P388 Leukemia in mice after administration of compound at 47 mg/kg; type: functional, Mus musculus; settings: route intraperitoneal; in short: as §7
[29] = Percent increase in life span of dying mice tested in vivo at 47 mg/kg against ip implanted LOX amelanotic melanoma in mice (60-day survivors); type: functional; settings: Mus musculus, 1440 h, route intraperitoneal; in short: as §3
[30] = Change in tumor cell population in ip implanted LOX amelanotic melanoma in mice after administration of compound at 94 mg/kg; type: functional, Mus musculus; settings: route intraperitoneal; in short: as §4
[31] = Percent increase in life span of dying mice tested in vivo at 94 mg/kg against ip implanted LOX amelanotic melanoma in mice (60-day survivors); type: functional; settings: Mus musculus, 1440 h, route intraperitoneal; in short: as §5
P388 [32] = experiment: Change in tumor cell population in ip implanted P388 Leukemia in mice after administration of compound at 23.5 mg/kg; type: functional, Mus musculus; settings: route intraperitoneal; in short: as §2
P388 [33] = experiment: Change in tumor cell population in ip implanted P388 Leukemia in mice after administration of compound at 94 mg/kg; type: functional, Mus musculus; settings: route intraperitoneal; in short: as §7

| Structure (SMILES) | IC50 (HT-29) [µM] | IC50 [16] [µM] | IC50 [17] [µM] | IC50 (A549) [µM] | IC50 (L1210 (Mus musculus)) [µM] | KE [18] | ILS at 188 mg/kg [19] [%] | ILS at 94 mg/kg (P388 [20]) [%] | KE [21] | ILS at 47 mg/kg (P388 [22]) [%] | KE (P388 [23]) | KE [24] | ILS at 11.8 mg/kg (P388 [25]) [%] | ILS at 23.5 mg/kg (P388 [26]) [%] | ILS at 23.5 mg/kg [27] [%] | KE (P388 [28]) | ILS at 47 mg/kg [29] [%] | KE [30] | ILS at 94 mg/kg [31] [%] | KE (P388 [32]) | also measured |
| --- | --- | --- | --- | --- | --- | --- | --- | --- | --- | --- | --- | --- | --- | --- | --- | --- | --- | --- | --- | --- | --- |
| CNC(=O)OCc1nc(SSc2nc(COC(=O)NC)c(COC(=O)NC)n2C)n(C)c1COC(=O)NC |  |  |  |  |  |  |  |  |  |  |  |  |  |  |  |  |  |  |  |  | ILS at 82 mg/kg (P388 [1]): 17%; KE (P388 [2]): 1.3; KE (P388 [3]): 1.3; ILS at 41 mg/kg [4]: 3%; KE [5]: 1.8; ILS at 164 mg/kg [6]: -5%; KE (P388 [7]): 0.9; ILS at 82 mg/kg [8]: -5%; ILS at 41 mg/kg (P388 [9]): 20%; KE (P388 [10]): 1.3; ILS at 328 mg/kg [11]: -69%; ILS at 20.5 mg/kg (P388 [12]): 17%; ILS at 164 mg/kg (P388 [13]): 26%; KE (Mus musculus): Toxic; KE [14]: 1.8; KE [15]: 1.5 |
| CNC(=O)OCc1nc2n(c1COC(=O)NC)CCS2 | 108 | 118 | 147 | 190 | 11 |  |  |  |  |  |  |  |  |  |  |  |  |  |  |  |  |
| CNC(=O)OCc1nc(SC(C)C)n(C)c1COC(=O)NC |  |  |  |  |  | 0.7 | 45 | 59 | -0.2 | 27 | 0.6 | 1.3 | 31 | 25 | 13 | 0.9 | 24 | 0.6 | 28 | 1 | KE (P388 [33]): -1.5 |
| CCCSc1nc(COC(=O)NC)c(COC(=O)NC)n1C | 108 | 115 | 147 | 190 | 18 | 0.7 | 76 | 84 | -1.6 | 59 | -0.1 | 1.3 | 40 | 40 | 13 | -1.5 | 24 | 0.6 | 22 | -0.1 | KE (P388 [33]): -3.3 |
